Screening data from PubChem BioAssay.
Only some compounds are listed: those with a hit (about 5.6% of all), similar ones and a draw of the others.
MPTP inh: mitochondrial permeability transition pore inhibitors, primary screen, biochemical, isolated mouse mitochondria, absorbance; Ca2+ swelling absorbance, 30 min; inhibition, % at 10 µM; 360,000 tested, 1.4% active;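 active means inhibition of 50% or more, scaled per plate between neutral and stimulator controls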;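 further: 0% = DMSO wells given calcium and 100% = 1 mM EGTA wells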
aDG glyco act: activators of alpha-DG glycosylation, primary screen, uHTS, Pro5-aDG cells, AlphaScreen. alpha-DG glycosylation AlphaScreen (IIH6); 0% Pro5, 100% B10-LARGE cell signal. activation, % at 10 µM. 360,000 tested, 0.22% active;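 active means activation of at least 8% versus controls, or a plate z-score of at least 8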;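 further: Pro5 are CHO cells carrying HIG-tagged alpha-DG that lacks glycosylation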
UPR XBP1 act: activators of adaptive XBP1 UPR arm, primary screen, cell-based, CHO-XBP1 luciferase reporter, luminescence, uHTS | activation, % at 20 µM | 330,000 tested, 0.33% active | IRE1-XBP1 UPR activation; percent of tunicamycin response, DMSO as zero;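 active means versus positive control, 20 µM dose yields 30% or more activation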;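 further: 100% = tunicamycin at 10 µg/mL and 0% = DMSO only wells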
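incubation = overnight seeding at 37 °C, 6 h compound treatment at 37 °C | assay system = CHO-XBP1 cells stably carrying IRE1-XBP1-driven luciferase reporter | input = 1000 cells per well | detection = luciferase luminescence | dosing = single point, 20 µM final compound, 1% DMSO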
UPR CHOP act: activators of apoptotic CHOP UPR arm, primary screen, cell-based, CHO-CHOP luciferase reporter, luminescence, uHTS; AID 449763, 2010; activation, % at 10 µM; UPR activation; percent of tunicamycin response over DMSO baseline; 330,000 tested, 0.34% active;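 active means at 10 µM dose, activation of 40% or more, normalized to positive control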;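 further: 100% = tunicamycin at 10 µg/mL and 0% = DMSO alone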
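Test system: CHO-CHOP cells, stable luciferase reporter of PERK-eIF2a-CHOP signalling | Quantity: 500 CHO-CHOP cells per well | Buffer or medium: F12 plus 10% serum | Compound dosing: 10 µM single point, 0.5% DMSO | Schedule: 6 h compound treatment, 37 °C | Signal: Luciferase luminescence | Control set: Tunicamycin high control, DMSO low control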
CHOP inhibitor: inhibitors of CHOP promoter induction, primary screen, cell-based, unfolded protein response, luciferase reporter | CHO-K1 CHOP-promoter luciferase, tunicamycin-induced, 15-18 h | inhibition, % at 10 µM | 220,000 tested, 3.8% active;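 active means compounds that reduced the stress-induced luciferase reporter signal by more than about 70% of percent inhibition, limit read from the data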;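 further: 0% = tunicamycin plus vehicle and 100% = wells without tunicamycin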
NR3A LBD binder: binders of NR3A ligand-binding domain, primary screen, biophysical, differential scanning fluorimetry, uHTS | Glutamate receptor ionotropic, NMDA 3A (GRIN3A) ligand-binding domain | NR3A LBD differential scanning fluorimetry, Tm shift; 0% = protein alone, 100% = glycine-bound protein | Tm shift relative to glycine control, % at 25 µM | 340,000 tested, 2.5% active;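 active means melting temperature shift of at least 10% of the positive control shift, at one fixed dose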
* = called active by the depositor; / = not tested or not shown.

SMILES	MPTP inh	aDG glyco act	UPR XBP1 act	UPR CHOP act	CHOP inhibitor	NR3A LBD binder
CCOc1ccc(Oc2c(/C=N/NC(=O)COc3ccccc3OC)c(C)nn2-c2ccccc2)cc1	2	0	3	1	85*	-13
CS(=O)(=O)N1CC(C(=O)O)Oc2ccc(CC(=O)O)cc21 (centres undefined)	0	0	-2	1	3	2
Cc1nc2cc(C(=O)O)ccc2n1-c1ccc(F)cc1F	3	0	-2	-4	-14	15*
O=C(Nc1ccc(Br)cc1)c1cccc(N2C(=O)C3CCCCC3C2=O)c1 (centres undefined)	0	0	-3	1	/	-5
C#CCn1c(=NC(=O)c2cc(-c3cccs3)nc3ccccc23)sc2cc(S(N)(=O)=O)ccc21	2	0	4	3	5	15*
Cc1ccccc1CN1CCN(S(=O)(=O)c2ccc(F)cc2)CC1	0	0	0	-2	88*	0
O=c1cc(SCc2ccccc2)nc[nH]1	-1	0	/	/	/	-2
O=C(/C=C\Nc1ccccc1Br)c1ccc2c(c1)OCO2	2	0	-12	-3	27	36*
COc1cccc(NC(=O)C/C(C)=N/NC(=O)c2ccccc2Cl)c1	-1	0	-2	-1	11	1
CSc1nc(N2CCOCC2)c2c(c1C#N)CCCCC2	-4	0	-7	-1	73*	0
COc1ccccc1C(CNC(=O)c1cccc(S(=O)(=O)NCc2ccccc2)c1)N(C)C (centres undefined)	1	0	3	3	/	2
COc1ccc([N+](=O)[O-])cc1NC1CCCCC1	2	0	3	1	5	15*
O=C(COc1cccnc1[N+](=O)[O-])N1CCN(S(=O)(=O)c2ccc3ccccc3c2)CC1	-1	0	-3	-2	34	14*
Cc1cc(/C=C2/C(=N)N3C(=NC2=O)SN=C3S(C)(=O)=O)c(C)n1-c1ccc(F)cc1	20	0	1	3	-18	-1
Cc1cnc(NC(=O)c2sc3ccccc3c2Cl)s1	2	0	-6	-5	-4	20*
CCC(=O)c1ccc(OCc2ccc(C(=O)OC)cc2)c(OC)c1	-1	0	-5	3	-24	0
Cc1cccc(-c2cc(=O)c(C(=O)O)cn2-c2ccc(F)cc2F)c1	1	0	-1	3	25	13*
COC(=O)c1cc(Br)ccc1-c1ccc(/C=N/n2nnnc2N)o1	0	3	12	0	46	-13
COc1ccc2ccc(OCC(=O)NCC3CCCO3)cc2c1 (centres undefined)	0	0	0	0	/	0
Cc1cc(S(=O)(=O)ON2C(=O)c3ccccc3C2=O)ccc1F	1	0	/	/	/	1
O=C(COc1ccc(NC(=O)c2cccs2)cc1)c1ccc(F)cc1	0	0	-3	1	/	27*
COC(=O)c1cc2sc(Cl)cc2n1CC(=O)Nc1ccc(OC)c(OC)c1OC	2	0	-1	-3	27	-1
O=c1[nH][nH]c2c1[C@H](c1ccccc1)O[C@H](C1CCCCC1)C2	-3	0	/	/	/	/
O=C(Nc1ccccc1O)c1ccc(NS(=O)(=O)c2cccc3cccnc23)cc1	-1	0	18	1	-8	20*
Cc1nn(-c2cccc(C(F)(F)F)c2)c(Cl)c1/C=N/Nc1cccc(C(=O)O)c1	0	0	/	/	-16	-1
SMILES	MPTP inh	aDG glyco act	UPR XBP1 act	UPR CHOP act	CHOP inhibitor	NR3A LBD binder
CC(=O)Nc1ccc(Nc2ncnc3c2cnn3-c2cccc(C)c2)cc1	0	0	4	4	-6	22*
O=C(CSc1nc(O)cc(=O)n1-c1ccc(Cl)c(Cl)c1)Nc1ccc(Cl)cc1Cl	2	0	-1	0	/	-4
COc1ccc(NC(=O)Nc2cccc(OC)c2)cc1	5	0	2	4	/	25*
COc1ccc(-c2nnc3ccc(SCC(=O)Nc4nc5ccc(C)cc5s4)nn23)cc1OC	-2	0	3	1	33	14*
O=C(Cn1ncc2c1-c1ccccc1OC2)N1CCN(Cc2ccc3c(c2)OCO3)CC1	-2	0	-2	-1	77*	-3
Oc1ccc(C[C@H]2CNC(=S)N2CC2CCCN2C[C@H](Cc2ccc(O)cc2)N2C[C@H](Cc3ccccc3)N(CC3CCCCCC3)C2=S)cc1 (some centres undefined)	0	0	/	/	/	20*
Cc1ccc(CNC(=O)CCn2cc(-c3ccc(C)cc3)nc2CCN)cc1	2	0	-1	1	/	4
Cc1[nH]c2ccccc2c1C(=O)COC(=O)c1c(-c2ccccc2Cl)noc1C	11	0	-3	1	66	24*
COc1cc(/C=C2\CC/C(=C\c3ccc(OCCO)c(OC)c3)C2=O)ccc1OCCO	3	-1	4	-1	-10	-6
Cc1ccc(NCC(=O)N/N=C/c2cccc(Br)c2)cc1	1	0	6	0	4	0
COc1ccc2oc(=O)c(-c3csc(Nc4cccc(O)c4)n3)cc2c1	6	0	2	7	0	27*
CCS(=O)(=O)c1nc2ccccc2n1Cc1ccccn1	0	0	0	2	17	-2
O=C(c1ccco1)N1CCN(c2c([N+](=O)[O-])nn(-c3cccc(Cl)c3)[n+]2[O-])CC1	6	0	-1	0	-12	0
CCN(C[C@H]1N[C@@](C)(C(=O)OC)[C@H]2C(=O)N(C)C(=O)[C@@H]12)C(=O)C1CCCCC1	-1	0	0	-1	/	-1
Cc1cc(NS(=O)(=O)c2ccc(Nc3nc(-c4ccc(C)c(C)c4)cs3)cc2)no1	-28	0	2	1	47	16*
O=C(O)c1ccccc1C(=O)NCc1cccnc1	0	0	1	3	-12	0
